Measurements reported in ChEMBL document CHEMBL1177656, “Improved P2 phenylglycine-based hepatitis C virus NS3 protease inhibitors with alkenylic prime-side substituents” (Bioorg Med Chem, 2010).

Tests used:
[1] = Inhibition of HCV NS3 protease by FRET assay; design: species or system Hepacivirus hominis
How it was run: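 Buffer was 50 mM HEPES pH 7.5, 10 mM DTT, 40% glycerol, 0.1% n-octyl-β-D-glucoside and 3.3% DMSO. Reaction was started with FRET substrate Ac-DED(Edans)EEAbu[COO]ASK(Dabcyl)-NH2. Ki was obtained by non-linear regression.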

Hepatitis C virus = assay: Antiviral activity against HCV 1B […] by firefly luciferase reporter gene assay; assay type: functional, organism-based, Hepacivirus hominis; details: genotype 1b, Huh-7
NS3 protease [2] = target: NS3 protease (Hepatitis C virus subtype 1b, UniProt Q0ZMF1, A156T); assay: Inhibition of HCV NS3 protease A156T mutant by FRET assay; design: species or system Hepacivirus hominis
How it was run: (§1)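 Buffer was 50 mM HEPES pH 7.5, 10 mM DTT, 40% glycerol, 0.1% n-octyl-β-D-glucoside and 3.3% DMSO. Reaction started with the FRET substrate Ac-DED(Edans)EEAbu[COO]ASK(Dabcyl)-NH2. Ki derived by non-linear regression.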

NS3 protease [3] = target: NS3 protease (Hepacivirus C, UniProt C1KIQ2, D168V); assay: Inhibition of HCV NS3 protease D168V mutant by FRET assay; design: species or system Hepacivirus hominis; how it was run: as §1

Ki [1]	SMILES	EC50 (Hepatitis C virus)	Ki (NS3 protease [2])	Ki (NS3 protease [3])
40 nM	CCC[C@H](NC(=O)[C@@H]1[C@H]2CCC[C@H]2CN1C(=O)[C@@H](NC(=O)[C@@H](NC(=O)c1cnccn1)C1CCCCC1)C(C)(C)C)C(=O)C(=O)NC1CC1 [TELAPREVIR]			
	CC(C)(C)OC(=O)N[C@H]1CCCCC/C=C\C2C[C@@]2(C(=O)NS(=O)(=O)C2CC2)NC(=O)[C@@H]2C[C@@H](OC(=O)N3Cc4cccc(F)c4C3)CN2C1=O (single isomer, unassigned) [DANOPREVIR]	2.1 nM		
0.36 nM	COc1ccc2c(O[C@@H]3C[C@H]4C(=O)N[C@]5(C(=O)NS(=O)(=O)C6CC6)C[C@H]5/C=C\CCCCN(C)C(=O)[C@@H]4C3)cc(-c3nc(C(C)C)cs3)nc2c1C [SIMEPREVIR]			
35 nM	C=CCc1ccccc1S(=O)(=O)NC(=O)[C@H](CCC)NC(=O)[C@H](NC(=O)[C@@H](NC(=O)OC(C)(C)C)C(C)(C)C)c1ccc(Oc2cc(-c3ccccc3)nc3cc(OC)ccc23)c(C=C)c1	3000 nM		
140 nM	C=CCc1ccccc1S(=O)(=O)NC(=O)[C@H](CCC)NC(=O)[C@@H](NC(=O)[C@@H](NC(=O)OC(C)(C)C)C(C)(C)C)c1ccc(Oc2cc(-c3ccccc3)nc3cc(OC)ccc23)c(C=C)c1	> 10000 nM		
290 nM	C=Cc1cc([C@H](NC(=O)[C@@H](NC(=O)OC(C)(C)C)C(C)(C)C)C(=O)N[C@@H](CCC)C(=O)NS(=O)(=O)c2ccccc2)ccc1Oc1cc(-c2ccccc2)nc2cc(OC)ccc12			
130 nM	C=Cc1cc([C@@H](NC(=O)[C@@H](NC(=O)OC(C)(C)C)C(C)(C)C)C(=O)N[C@@H](CCC)C(=O)NS(=O)(=O)c2ccccc2)ccc1Oc1cc(-c2ccccc2)nc2cc(OC)ccc12			
330 nM	C=CCC1(S(=O)(=O)NC(=O)[C@H](CCC)NC(=O)[C@@H](NC(=O)[C@@H](NC(=O)OC(C)(C)C)C(C)(C)C)c2ccc(Oc3cc(-c4ccccc4)nc4cc(OC)ccc34)c(C=C)c2)CC1			
300 nM	C=CCCCS(=O)(=O)NC(=O)[C@H](CCC)NC(=O)[C@@H]1C[C@@H](Oc2cc(-c3ccccc3)nc3cc(OC)ccc23)CN1C(=O)[C@@H](NC(=O)OC(C)(C)C)C(C)(C)C			
14 nM	CC(C)(C)NC(=O)N[C@H](C(=O)N1C[C@H]2[C@@H]([C@H]1C(=O)NC(CC1CCC1)C(=O)C(N)=O)C2(C)C)C(C)(C)C (some centres not stated) [BOCEPREVIR]			
0.06 nM	CC[C@@H]1C[C@]1(NC(=O)[C@@H]1C[C@@H]2CN1C(=O)[C@H](C(C)(C)C)NC(=O)OCC(C)(C)CCCCc1cccc3c1CN(C3)C(=O)O2)C(=O)NS(=O)(=O)C1CC1 [VANIPREVIR]	5 nM		
190 nM	C=CCC1(S(=O)(=O)NC(=O)[C@H](CCC)NC(=O)[C@H](NC(=O)[C@@H](NC(=O)OC(C)(C)C)C(C)(C)C)c2ccc(Oc3cc(-c4ccccc4)nc4cc(OC)ccc34)c(C=C)c2)CC1			
230 nM	CCC[C@H](NC(=O)[C@@H](NC(=O)[C@@H](NC(=O)OC(C)(C)C)C(C)(C)C)c1ccc(Oc2cc(-c3ccccc3)nc3cc(OC)ccc23)cc1)C(=O)NS(=O)(=O)c1ccccc1			

SMILES	Ki [1]	EC50 (Hepatitis C virus)	Ki (NS3 protease [2])	Ki (NS3 protease [3])
COc1ccc2c(O[C@@H]3C[C@H]4C(=O)N[C@]5(C(=O)O)C[C@H]5/C=C\CCCCC[C@H](NC(=O)OC5CCCC5)C(=O)N4C3)cc(-c3csc(NC(C)C)n3)nc2c1 [CILUPREVIR]	0.3 nM	4 nM		
C=Cc1cc([C@H](NC(=O)[C@@H](NC(=O)OC(C)(C)C)C(C)(C)C)C(=O)N[C@@H](CCC)C(=O)NS(=O)(=O)c2ccccc2C=C)ccc1Oc1cc(-c2ccccc2)nc2cc(OC)ccc12	120 nM	> 10000 nM	250 nM	450 nM
C=CCCCS(=O)(=O)NC(=O)[C@H](CCC)NC(=O)[C@@H](NC(=O)[C@@H](NC(=O)OC(C)(C)C)C(C)(C)C)c1ccc(Oc2cc(-c3ccccc3)nc3cc(OC)ccc23)c(C=C)c1	63 nM	> 10000 nM	180 nM	140 nM
C=CCCCS(=O)(=O)NC(=O)[C@H](CCC)NC(=O)[C@H](NC(=O)[C@@H](NC(=O)OC(C)(C)C)C(C)(C)C)c1ccc(Oc2cc(-c3ccccc3)nc3cc(OC)ccc23)c(C=C)c1	48 nM	8900 nM	86 nM	380 nM
C=CCCCCS(=O)(=O)NC(=O)[C@H](CCC)NC(=O)[C@@H](NC(=O)[C@@H](NC(=O)OC(C)(C)C)C(C)(C)C)c1ccc(Oc2cc(-c3ccccc3)nc3cc(OC)ccc23)c(C=C)c1	120 nM	> 10000 nM	380 nM	390 nM
C=CCCCCS(=O)(=O)NC(=O)[C@H](CCC)NC(=O)[C@H](NC(=O)[C@@H](NC(=O)OC(C)(C)C)C(C)(C)C)c1ccc(Oc2cc(-c3ccccc3)nc3cc(OC)ccc23)c(C=C)c1	100 nM	4700 nM	270 nM	530 nM
C=Cc1cc([C@@H](NC(=O)[C@@H](NC(=O)OC(C)(C)C)C(C)(C)C)C(=O)N[C@@H](CCC)C(=O)NS(=O)(=O)c2ccccc2C=C)ccc1Oc1cc(-c2ccccc2)nc2cc(OC)ccc12	47 nM	5400 nM	180 nM	230 nM
